Screening results as filed in PubChem BioAssay.
Most compounds without a hit are left out; they make up all but 3.5% or so of the library.
TCR-CD3 inh: inhibitors of human TCR-CD3 interaction; AID 651800; inhibition, % at 9.4 µM; 360,000 compounds, 0.37% hits; TAMRA-labeled TCR probe fluorescence, biochemical; in the data active means inhibition above about 19%;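 further: recombinant mutant TCR 2C K166C tagged with TAMRA read by polarization; 0% = receptor in buffer alone and 100% = receptor with positive control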
rCAG binder-1: binds r(CAG) RNA repeats. r(CAG) RNA repeat, TO-PRO-1 dye displacement fluorescence. 370,000 compounds, 1.3% hits. inhibition, % at 3 µM. AID 651821;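 active means inhibition above the plate cutoff, the mean of all test compounds on that plate plus 3 SD, cut at about 35% in these data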;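 further: 0% = DMSO alone and 100% = 100 µM mitoxantrone as full dye displacement; higher means more dye released from RNA so lower well fluorescence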
HTRA1 inhibitor: HTRA1 (human) protease inhibition; Q92743; recombinant HTRA1, FP-rhodamine activity-based probe, fluorescence polarization; inhibition, % at 5.96 µM; 340,000 compounds, 0.5% hits; AID 504803; in the data active means inhibition above about 36%;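 further: 0% = enzyme with DMSO and 100% = wells lacking enzyme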
SIAE inh: inhibitors of human sialic acid acetylesterase SIAE; 370,000 compounds, 0.69% hits; AID 1053197; Q9HAT2; SIAE FP-Rh probe binding, fluorescence polarization; inhibition, % at 9.66 µM;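 active means inhibition above a cutoff: mean of compounds within the control limits plus 3 SD of those, cut at about 17% in these data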;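 further: 0% = plate median of compound wells and 100% = probe without SIAE protein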
PRMT1 FP inh: inhibitors of human PRMT1 | 370,000 compounds, 1.3% hits | AID 652257 | recombinant PRMT1, activity-based probe fluorescence polarization | Q99873 | inhibition, % at 2.79 µM;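 active means inhibition above about 21% made by adding two undisclosed values, limit read from the data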
Target sequence (Q99873 whole entry, looked up): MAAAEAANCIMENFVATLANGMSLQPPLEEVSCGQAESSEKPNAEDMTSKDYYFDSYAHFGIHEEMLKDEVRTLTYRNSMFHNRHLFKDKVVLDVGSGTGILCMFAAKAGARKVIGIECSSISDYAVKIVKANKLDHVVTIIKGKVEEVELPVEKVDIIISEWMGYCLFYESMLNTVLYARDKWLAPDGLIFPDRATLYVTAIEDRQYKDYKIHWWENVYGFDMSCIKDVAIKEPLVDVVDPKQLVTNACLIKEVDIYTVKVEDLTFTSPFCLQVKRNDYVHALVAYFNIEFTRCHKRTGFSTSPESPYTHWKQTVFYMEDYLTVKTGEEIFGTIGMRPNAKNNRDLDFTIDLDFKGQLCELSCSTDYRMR
ABHD4 inh: inhibitors of mouse ABHD4; purified mABHD4, FP-Rh probe fluorescence polarization; 370,000 compounds, 0.54% hits; Q8VD66; inhibition, % at 8.92 µM;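 active means inhibition exceeding the mean over every tested compound plus 3 SD, cut at about 30% in these data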;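 further: 0% = plate median of compound wells and 100% = S159A mutant with DMSO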
Target sequence (Q8VD66 whole entry, looked up): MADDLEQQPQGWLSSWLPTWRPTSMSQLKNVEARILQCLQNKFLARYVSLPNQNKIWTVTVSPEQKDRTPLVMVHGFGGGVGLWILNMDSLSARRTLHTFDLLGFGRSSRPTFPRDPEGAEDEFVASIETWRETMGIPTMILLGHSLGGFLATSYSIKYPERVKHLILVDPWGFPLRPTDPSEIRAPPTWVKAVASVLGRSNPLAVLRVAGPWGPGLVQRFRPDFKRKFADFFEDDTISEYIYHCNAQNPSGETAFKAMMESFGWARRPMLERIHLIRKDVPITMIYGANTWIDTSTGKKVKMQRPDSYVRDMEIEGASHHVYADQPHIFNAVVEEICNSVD
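Assay system: Wild-type mouse ABHD4 protein | Medium: HEPES pH 7.0 buffer, 150 mM NaCl, 0.01% Pluronic F-127 | Incubation: Enzyme–compound pre-incubation 45 min, then probe 60 min, both 25 °C | Technique: Fluorescence polarization with parallel and perpendicular emission, 525/598 nm | Evaluation: % inhibition of FP-Rh probe binding versus controls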
rCAG binder conf: r(CAG) RNA repeat binding, confirmation | AID 652065 | TO-PRO-1 dye displacement fluorescence | inhibition, % at 3 µM | 4,300 compounds, 70% hits | shares compounds with rCAG binder-1;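 active means inhibition above a per-plate cutoff, the mean inhibition of sample wells plus 3 SD, cut at about 35% in these data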;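 further: loss of TO-PRO-1 fluorescence as compound displaces dye from 1x1 AA loop RNA; 0% = DMSO only wells and 100% = 100 µM mitoxantrone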
DNA CAG counter: disrupts DNA CAG TO-PRO-1 complex, flagging rCAG hits. d(CAG) DNA oligo TO-PRO-1 dye displacement, fluorescence. inhibition, % at 3 µM. shares compounds with rCAG binder-1. 4,300 compounds, 94% hits. AID 652068;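 active means inhibition above its plate's cutoff, the mean test-well inhibition plus 3 SD, cut at about 4.8% in these data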;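 further: 0% = DNA dye mix with DMSO and 100% = 100 µM mitoxantrone; hits displace the dye from DNA and so lower well fluorescence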
DNA CAG DR: counter-screen for rCAG binders: inhibitors of DNA CAG TO-PRO-1 complex | 250 compounds, 20% hits | DNA CAG/GTC duplex TO-PRO-1 dye displacement fluorescence | IC50, µM | shares compounds with rCAG binder-1; in the data active means IC50 below about 10 µM
dCAG TOPRO ctr: inhibits DNA CAG/GTC TO-PRO-1 complex, rCAG binder counter-screen | IC50, µM | 30 compounds, 80% hits | AID 720649 | shares compounds with rCAG binder-1 | d(CAG) DNA duplex TO-PRO-1 dye displacement, fluorescence
rCAG binder-2: binds r(CAG) RNA repeats in late stage dose response | shares compounds with rCAG binder-1 | r(CAG) RNA TO-PRO-1 dye displacement, fluorescence | IC50, µM | 30 compounds, 100% hits | AID 720651
* marks the source's active call; other numbers are inactive results; i = inactive; nt = not tested or not shown. Unless noted, how the calls were made is not given here.

SMILES	TCR-CD3 inh	rCAG binder-1	HTRA1 inhibitor	SIAE inh	PRMT1 FP inh	ABHD4 inh	rCAG binder conf	DNA CAG counter	others
CC(/C=C1\SC(=S)N(CCC(=O)Nc2cccc(C(=O)O)c2)C1=O)=C\c1ccccc1	3	37*	-191	-4	-4	-23	88*	62*
COc1cc(NS(=O)(=O)c2ccc(NC(=S)NC(=O)COc3ccccc3OC)cc2)nc(OC)n1	4	44*	-5	0	-5	-2	59*	24*
Cc1ccc(-c2cc(C(=O)Nc3ccc(S(=O)(=O)Nc4nccs4)cc3)c3ccccc3n2)c(C)c1	-5	68*	-67	-18	19	-93	71*	30*	DNA CAG DR=i
CCOc1ccc(/C=C(\C(=O)O)c2ccc(S(=O)(=O)N3CCCCC3)s2)cc1OC	8	38*	-1	1	-1	10	35*	10*
c1ccc2cc(N3CCCCC3)ccc2c1	11	1	1	0	-3	-4	nt	nt
Cc1cccc(Nc2nc(-c3ccc(F)c(C)c3)cs2)n1	0	8	-2	-2	1	15	nt	nt
NC(c1ccccc1)c1csc(NC(=O)Nc2cccc(Cl)c2)n1 (stereo unspecified)	-2	48*	nt	2	4	16	37*	17*
Cc1ccccc1N(C)S(=O)(=O)c1nnc(NC(=O)c2ccccc2F)s1	-1	9	-10	8	-3	2	nt	nt
O=C(Nc1ccc(Cl)c(S(=O)(=O)Nc2ccccc2Cl)c1)c1cccs1	8	48*	-42	-64	0	-67	29	11*
O=C(NCc1cccc(Cl)c1)c1ccc(S(=O)(=O)Nc2cccc(C(F)(F)F)c2)cc1	2	42*	-67	-46	1	-77	45*	9.1*
O=C(NNC(=S)Nc1ccccc1)c1cc(-c2cccnc2)nc2ccccc12	4	50*	-16	7	-2	5	43*	13*
COc1cc(NS(=O)(=O)c2ccc(NC(=O)COc3ccc(C)cc3)cc2)nc(OC)n1	0	38*	-6	-7	5	-7	27	10*
Cc1ccc(N=C2S/C(=C/c3cccc(OCC(=O)O)c3)C(=O)N2C)cc1C	-4	58*	-12	-12	0	10	64*	23*
CCOC(=O)CCCNC(=O)OCCCN1CCC2(CCC(c3ccccc3)CC2)C1=O (stereo unspecified)	nt	-1	nt	-1	-2	-2	nt	nt
O=C(c1ccco1)[C@@H]1[C@@H]2C(=O)N(c3ccc(Br)cc3)C(=O)[C@@H]2C2c3ccccc3C=CN21 (stereo partly specified)	8	38*	-4	-16	25*	-14	29	16*
CCOC(=O)C1CCCN(c2nc3ccccc3nc2NS(=O)(=O)c2ccc(C)cc2)C1 (stereo unspecified)	-1	62*	-8	6	-4	-3	58*	15*
COc1cccc(C(=O)Oc2ccc(/C=N/Nc3ccc(C(=O)O)cc3)cc2OC)c1	2	70*	5	9	8	13	67*	25*
COc1ccc(C(=O)/C=C/c2ccc(OCc3ccccc3)cc2)cc1CSCC(=O)O	-2	57*	-53	-19	4	-18	78*	36*
Cn1c(C(=O)Nc2ccc3c(c2)OCCO3)cc2sccc21	6	2	-4	8	0	1	nt	nt
CC1CCN(C(=O)c2ccc(S(=O)(=O)N3CCOCC3)cc2)CC1	-8	-2	4	1	7	6	nt	nt
COc1ccc(-c2ccc3c(n2)CCCN3S(=O)(=O)c2ccccc2)cc1	-5	3	nt	-4	-3	-3	nt	nt
O=C(/C=C/c1cn(-c2ccccc2)nc1-c1ccccc1)Nc1ccc(C(=O)O)cc1	1	44*	-39	-136	-2	-56	73*	34*	DNA CAG DR=7.7*;dCAG TOPRO ctr=i;rCAG binder-2=6.8*
COc1ccc(NS(=O)(=O)c2ccc(O)c(C(=O)OCC(=O)NC(C)C3CC4CCC3C4)c2)cc1 (stereo unspecified)	1	6	2	8	0	-1	nt	nt
CCOc1ccc(S(=O)(=O)Nc2ccccc2C(=O)Nc2ccccc2N2CCOCC2)cc1	2	11	-9	0	-1	1	nt	nt
C[C@H](CO)N1C[C@H](C)[C@H](CN(C)Cc2ccc(C(=O)O)cc2)OCc2ccccc2-c2c(n(C)c3ccccc23)C1=O	-1	48*	-5	1	-1	3	50*	14*
SMILES	TCR-CD3 inh	rCAG binder-1	HTRA1 inhibitor	SIAE inh	PRMT1 FP inh	ABHD4 inh	rCAG binder conf	DNA CAG counter	others
Fc1ccc(-c2nc3ccc(Br)cn3c2Cc2cccc(F)c2)cc1	1	48*	nt	-4	0	-23	34	9.0*
O=C(O)CSc1c2c(nc3cc(C(=O)Nc4cccc(C(F)(F)F)c4)ccc13)CCC2	1	72*	-62	-46	-6	-56	57*	21*
Cc1noc(NS(=O)(=O)c2ccc(NC(=O)Nc3ccc(Cl)c(Cl)c3)cc2)c1C	10	91*	-38	-6	-2	-51	83*	53*
COC(=O)c1cc(S(=O)(=O)N2CCCN(C(C)=O)CC2)cn1C	nt	2	nt	-1	-1	-2	nt	nt
CN(c1ccc(OCC(=O)Nc2cc(Cl)ccc2C(=O)O)cc1)S(=O)(=O)c1ccc(F)cc1	-6	77*	-70	-11	-2	-31	74*	34*	DNA CAG DR=6.2*;dCAG TOPRO ctr=2.5*;rCAG binder-2=1.2*
CC(C)(C)c1ccc(-c2nnc(SCC(=O)Nc3ccc(Oc4ccccc4)cc3)n2Cc2ccco2)cc1	nt	9	nt	5	-2	0	nt	nt
C=CCn1c(O)c(N=Nc2ccccc2O)c2ccccc21	5	19	23	16	15	11	nt	nt
COc1ccc(/C=C/C(=O)NC(=S)Nc2ccc(S(=O)(=O)Nc3ccc(OC)nn3)cc2)cc1	2	70*	-21	-9	0	10	66*	33*
CCOC(=O)C1NC(=O)CC1c1ccccc1 (stereo unspecified)	-5	3	1	6	-1	-14	nt	nt
Oc1ccc(Oc2ccccc2F)c2cccnc12	nt	nt	nt	4	-3	3	nt	nt
O=[N+]([O-])c1ccc(NCCCN2CCC(C(O)(c3ccccc3)c3ccccc3)CC2)cc1	nt	5	nt	2	0	3	nt	nt
CCN1C=C(Cc2ccccc2C)C2=C(C1)C(c1ccccc1C)C(C#N)=C(N)O2 (stereo unspecified)	-4	-2	-25	-9	6	-3	nt	nt
